# Assay results as given in ChEMBL document CHEMBL1143202.
# Calls of active or inactive are those of the source. The calls are words filed in the database; no cut-off is given here.
# What was measured:
# Rattus norvegicus [1] = organism: Rattus norvegicus; test: Effect on oxygen consumption rate in Wistar Albino rat liver mitochondria assessed as inhibition in state 3 respiration at 75 uM in presence of succinate relative to control; format: functional; design: scale not given: the % may be the effect or the level left
# In short: (§1)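 Isolated rat liver mitochondria respiring on glutamate or succinate as substrate; oxygen consumption recorded. State 3 is the rate after ADP addition and state 4 the rate after ADP is exhausted. The respiratory control coefficient (RCC) and ADP/O ratio were determined in the same runs. Flavone tested across 25–200 μM.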
# Rattus norvegicus [2] = organism: Rattus norvegicus; test: Effect on oxygen consumption rate in Wistar Albino rat liver mitochondria assessed as inhibition in state 3 respiration at 50 uM in presence of sodium glutamate relative to control; format: functional; design: scale not given: the % may be the effect or the level left; in short: as §1
# Rattus norvegicus [3] = organism: Rattus norvegicus; test: Effect on respiratory control coefficient in Wistar Albino rat liver mitochondria at 75 uM in presence of sodium glutamate relative to control; format: functional; in short: as §1
# Rattus norvegicus [4] = organism: Rattus norvegicus; test: Inhibition of cytochrome c oxidase in Wistar Albino rat liver mitochondria at 100 uM relative to control; design: scale not given: the % may be the effect or the level left
# Rattus norvegicus [5] = organism: Rattus norvegicus; test: Effect on respiratory control coefficient in Wistar Albino rat liver mitochondria at 100 uM in presence of succinate relative to control; format: functional; in short: as §1
# Rattus norvegicus [6] = organism: Rattus norvegicus; test: Inhibition of NADH dehydrogenase in Wistar Albino rat liver mitochondria at 75 uM relative to control; design: scale not given: the % may be the effect or the level left
# Rattus norvegicus [7] = organism: Rattus norvegicus; test: Effect on oxygen consumption rate in Wistar Albino rat liver mitochondria assessed as inhibition in state 3 respiration at 100 uM in presence of sodium glutamate relative to control; format: functional; design: scale not given: the % may be the effect or the level left; in short: as §1
# Rattus norvegicus [8] = organism: Rattus norvegicus; test: Effect on oxygen consumption rate in Wistar Albino rat liver mitochondria assessed as inhibition in state 3 respiration at 25 uM in presence of sodium glutamate relative to control; format: functional; design: scale not given: the % may be the effect or the level left; in short: as §1
# Rattus norvegicus [9] = organism: Rattus norvegicus; test: Effect on ADP/O ratio in Wistar Albino rat liver mitochondria at 100 uM in presence of sodium glutamate relative to control; in short: as §1
# Rattus norvegicus [10] = organism: Rattus norvegicus; test: Inhibition of cytochrome c oxidase in Wistar Albino rat liver mitochondria at 50 uM relative to control; design: scale not given: the % may be the effect or the level left
# Rattus norvegicus [11] = organism: Rattus norvegicus; test: Inhibition of cytochrome c oxidase in Wistar Albino rat liver mitochondria at 200 uM relative to control; design: scale not given: the % may be the effect or the level left
# Rattus norvegicus [12] = organism: Rattus norvegicus; test: Effect on ADP/O ratio in Wistar Albino rat liver mitochondria at 50 uM in presence of sodium glutamate relative to control; format: functional; in short: as §1
# Rattus norvegicus [13] = organism: Rattus norvegicus; test: Effect on oxygen consumption rate in Wistar Albino rat liver mitochondria assessed as inhibition in state 4 respiration at 25 uM in presence of sodium glutamate relative to control; format: functional; design: scale not given: the % may be the effect or the level left; in short: as §1
# Liver [14] = test: Reduction of cytochrome c in rat liver mitochondria in presence of catalase at 200 uM; format: functional; design: scale not given: the % may be the effect or the level left
# Rattus norvegicus [15] = organism: Rattus norvegicus; test: Effect on oxygen consumption rate in Wistar Albino rat liver mitochondria assessed as inhibition in state 3 respiration at 100 uM in presence of succinate relative to control; format: functional; design: scale not given: the % may be the effect or the level left; in short: as §1
# Rattus norvegicus [16] = organism: Rattus norvegicus; test: Inhibition of succinate dehydrogenase in Wistar Albino rat liver mitochondria at 75 uM relative to control; design: scale not given: the % may be the effect or the level left
# Rattus norvegicus [17] = organism: Rattus norvegicus; test: Effect on ADP/O ratio in Wistar Albino rat liver mitochondria at 75 uM in presence of succinate relative to control; format: functional; in short: as §1
# Rattus norvegicus [18] = organism: Rattus norvegicus; test: Effect on oxygen consumption rate in Wistar Albino rat liver mitochondria assessed as inhibition in state 3 respiration at 200 uM in presence of succinate relative to control; format: functional; design: scale not given: the % may be the effect or the level left; in short: as §1
# Rattus norvegicus [19] = organism: Rattus norvegicus; test: Inhibition of succinate oxidase in Wistar Albino rat liver mitochondria at 75 uM relative to control; design: scale not given: the % may be the effect or the level left
# Rattus norvegicus [20] = organism: Rattus norvegicus; test: Inhibition of ATPase in Wistar Albino rat livers intact mitochondria at 200 uM in presence of FCCP relative to control; design: scale not given: the % may be the effect or the level left
# Rattus norvegicus [21] = organism: Rattus norvegicus; test: Effect on oxygen consumption rate in Wistar Albino rat liver mitochondria assessed as inhibition in state 4 respiration at 100 uM in presence of succinate relative to control; format: functional; design: scale not given: the % may be the effect or the level left; in short: as §1
# Rattus norvegicus [22] = organism: Rattus norvegicus; test: Inhibition of NADH dehydrogenase in Wistar Albino rat liver mitochondria at 100 uM relative to control; design: scale not given: the % may be the effect or the level left
# Rattus norvegicus [23] = organism: Rattus norvegicus; test: Effect on oxygen consumption rate in Wistar Albino rat liver mitochondria assessed as inhibition in state 4 respiration at 50 uM in presence of sodium glutamate relative to control; format: functional; design: scale not given: the % may be the effect or the level left; in short: as §1
# Rattus norvegicus [24] = organism: Rattus norvegicus; test: Inhibition of succinate dehydrogenase in Wistar Albino rat liver mitochondria at 200 uM relative to control; design: scale not given: the % may be the effect or the level left
# Rattus norvegicus [25] = organism: Rattus norvegicus; test: Effect on respiratory control coefficient in Wistar Albino rat liver mitochondria at 75 uM in presence of succinate relative to control; format: functional; in short: as §1
# Liver [26] = test: Reduction of cytochrome c in rat liver mitochondria in presence of SOD and catalase at 200 uM; format: functional
# Rattus norvegicus [27] = organism: Rattus norvegicus; test: Inhibition of ATPase in Wistar Albino rat livers disrupted mitochondria at 100 uM relative to control; design: scale not given: the % may be the effect or the level left
# Rattus norvegicus [28] = organism: Rattus norvegicus; test: Inhibition of ATPase in Wistar Albino rat livers intact mitochondria at 50 uM in presence of FCCP relative to control; design: scale not given: the % may be the effect or the level left
# Rattus norvegicus [29] = organism: Rattus norvegicus; test: Effect on oxygen consumption rate in Wistar Albino rat liver mitochondria assessed as inhibition in state 4 respiration at 50 uM in presence of succinate relative to control; format: functional; design: scale not given: the % may be the effect or the level left; in short: as §1
# Rattus norvegicus [30] = organism: Rattus norvegicus; test: Inhibition of succinate-cytochrome c reductase in Wistar Albino rat liver mitochondria at 200 uM relative to control; design: scale not given: the % may be the effect or the level left
# Rattus norvegicus [31] = organism: Rattus norvegicus; test: Inhibition of ATPase in Wistar Albino rat livers disrupted mitochondria at 75 uM relative to control; design: scale not given: the % may be the effect or the level left
# Rattus norvegicus [32] = organism: Rattus norvegicus; test: Inhibition of ATPase in Wistar Albino rat livers disrupted mitochondria at 50 uM relative to control; design: scale not given: the % may be the effect or the level left
# Rattus norvegicus [33] = organism: Rattus norvegicus; test: Effect on oxygen consumption rate in Wistar Albino rat liver mitochondria assessed as inhibition in state 4 respiration at 100 uM in presence of sodium glutamate relative to control; format: functional; design: scale not given: the % may be the effect or the level left; in short: as §1
# Rattus norvegicus [34] = organism: Rattus norvegicus; test: Inhibition of ATPase in Wistar Albino rat livers disrupted mitochondria at 25 uM relative to control; design: scale not given: the % may be the effect or the level left
# Rattus norvegicus [35] = organism: Rattus norvegicus; test: Inhibition of succinate dehydrogenase in Wistar Albino rat liver mitochondria at 25 uM relative to control; design: scale not given: the % may be the effect or the level left
# Rattus norvegicus [36] = organism: Rattus norvegicus; test: Effect on respiratory control coefficient in Wistar Albino rat liver mitochondria at 25 uM in presence of sodium glutamate relative to control; format: functional; in short: as §1
# Liver [37] = test: Reduction of cytochrome c in rat liver mitochondria in presence of deferoxamine at 200 uM; format: functional
# Rattus norvegicus [38] = organism: Rattus norvegicus; test: Effect on oxygen consumption rate in Wistar Albino rat liver mitochondria assessed as inhibition in state 3 respiration at 75 uM in presence of sodium glutamate relative to control; format: functional; design: scale not given: the % may be the effect or the level left; in short: as §1
# Rattus norvegicus [39] = organism: Rattus norvegicus; test: Inhibition of NADH-cytochrome c reductase in Wistar Albino rat liver mitochondria at 25 uM relative to control; design: scale not given: the % may be the effect or the level left
# Liver [40] = test: Reduction of cytochrome c in rat liver mitochondria in presence of EDTA at 200 uM; format: functional
# Rattus norvegicus [41] = organism: Rattus norvegicus; test: Effect on oxygen consumption rate in Wistar Albino rat liver mitochondria assessed as inhibition in state 4 respiration at 75 uM in presence of sodium glutamate relative to control; format: functional; design: scale not given: the % may be the effect or the level left; in short: as §1
# Rattus norvegicus [42] = organism: Rattus norvegicus; test: Inhibition of cytochrome c oxidase in Wistar Albino rat liver mitochondria at 75 uM relative to control; design: scale not given: the % may be the effect or the level left
smiles,measurement,setting,value
COc1c(O)cc2oc(-c3ccc(O)c(O)c3)cc(=O)c2c1O,Activity,Rattus norvegicus [1],51.2%
same,Activity,Rattus norvegicus [2],66%
same,Activity,Rattus norvegicus [3],40.9%
same,Activity,Rattus norvegicus [4],96%
same,Activity,Rattus norvegicus [5],36.8%
same,Activity,Rattus norvegicus [6],51%
same,Activity,Rattus norvegicus [7],31.8%
same,Activity,Rattus norvegicus [8],84.9%
same,Activity,Rattus norvegicus [9],88.6%
same,Activity,Rattus norvegicus [10],104%
same,Activity,Rattus norvegicus [11],82%
same,Activity,Rattus norvegicus [12],85%
same,Activity,Rattus norvegicus [13],109%
same,Activity,Liver [14],15%
same,Activity,Rattus norvegicus [15],45.4%
same,Activity,Rattus norvegicus [16],78%
same,Activity,Rattus norvegicus [17],81.6%
same,Activity,Rattus norvegicus [18],34.7%
same,Activity,Rattus norvegicus [19],86%
same,Activity,Rattus norvegicus [20],102%
same,Activity,Rattus norvegicus [21],132%
same,Activity,Rattus norvegicus [22],50%
same,Activity,Rattus norvegicus [23],102%
same,Activity,Rattus norvegicus [24],51%
same,Activity,Rattus norvegicus [25],52.9%
same,Activity,Liver [26],inactive
same,Activity,Rattus norvegicus [27],94%
same,Activity,Rattus norvegicus [28],90%
same,Activity,Rattus norvegicus [29],109%
same,Activity,Rattus norvegicus [30],18%
same,Activity,Rattus norvegicus [31],105%
same,Activity,Rattus norvegicus [32],102%
same,Activity,Rattus norvegicus [33],99.4%
same,Activity,Rattus norvegicus [34],103%
same,Activity,Rattus norvegicus [35],71%
same,Activity,Rattus norvegicus [36],73%
same,Activity,Liver [37],inactive
same,Activity,Rattus norvegicus [38],54.9%
same,Activity,Rattus norvegicus [39],54%
same,Activity,Liver [40],Active
same,Activity,Rattus norvegicus [41],109%
same,Activity,Rattus norvegicus [42],102%
